Test [1] is filed under the species Homo sapiens. Nature of the test: Mean of rate of formation in all human liver microsomes. Type of test: functional, organism-based. Further details: unit not given here. The gist of the method: (§1)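 Human liver microsomes from frozen bank tissue, washed and resuspended in 100 mM potassium phosphate/20% glycerol/1 mM EDTA, pH 7.4. Incubated with (1'R)- or (1'S)-bufuralol 200 μM, 3 mg protein, NADP+ 1 mM, glucose 6-phosphate 20 mM, MgCl2 10 mM, G6PDH 5 units, 0.20 M phosphate pH 7.4, 37 °C, 30 min. Benzylic alcohols derivatized with (R)-PEIC, reversed-phase HPLC at 248 nm against internal standard, calibration 2-10 μg.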

The species entered for test [2] is Homo sapiens. The test is described as follows: Compound was tested for the rate of formation in human liver microsomes 108. Type of test: functional. The gist of the method: as §1
The species named for test [3] is Homo sapiens. Nature of the test: Compound was tested for the rate of formation in human liver microsomes 112. Type of test: functional. An outline of the steps: as §1
For test [4], the species on record is Homo sapiens. Nature of the test: Compound was tested for the rate of formation in human liver microsomes 114. Type of test: functional. The gist of the method: as §1
Test [5] is filed under the species Homo sapiens. The test is described as follows: Compound was tested for the rate of formation in human liver microsomes 116. Type of test: functional. The gist of the method:
as §1

For another test, the species on record is Rattus norvegicus. Nature of the test: Compound was tested for the rate of formation in rat liver microsomes. Type of test: functional. An outline of the steps:
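Liver microsomes from male Sprague-Dawley rats (~150 g) prepared at 0-4 °C. Incubated with (1'R)- or (1'S)-bufuralol 200 μM, 3 mg protein, NADP+ 1 mM, glucose 6-phosphate 20 mM, MgCl2 10 mM, G6PDH 5 units, 0.20 M phosphate pH 7.4, 37 °C, 30 min. Alcohol diastereomers derivatized with (R)-PEIC, reversed-phase HPLC at 248 nm against internal standard, calibration 10-60 μg.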

In turn, `C[C@H](O)c1cccc2cc([C@H](O)CNC(C)(C)C)oc12` yielded a Mean in the test filed under Homo sapiens [1] of 266. The Rate of formation (pM min-1 (mg of protein)-1) in the test listed under Homo sapiens [2] turned out to be 363; in the test filed under Homo sapiens [3] it was 136; in the test filed under Homo sapiens [4], 211; in the test filed under Homo sapiens [5], 355; in the test listed under Rattus norvegicus, 500.

`C[C@H](O)c1cccc2cc([C@@H](O)CNC(C)(C)C)oc12` returned a Mean in the test listed under Homo sapiens [1] of 66.6. Besides, the Rate of formation (pM min-1 (mg of protein)-1) was 101 in the test listed under Homo sapiens [2]; 32 in the test filed under Homo sapiens [3]; 58.8 in the test listed under Homo sapiens [4]; 74.9 in the test listed under Homo sapiens [5]; 96.1 in the test filed under Rattus norvegicus.

Take `C[C@@H](O)c1cccc2cc([C@H](O)CNC(C)(C)C)oc12`: in the test filed under Homo sapiens [1], the Mean is 66.5. Moreover, the Rate of formation (pM min-1 (mg of protein)-1) worked out at 74.5 in the test listed under Homo sapiens [2]; 54.5 in the test filed under Homo sapiens [3]; 61.7 in the test filed under Homo sapiens [4]; 75.3 in the test filed under Homo sapiens [5]; 2270 in the test filed under Rattus norvegicus.

Regarding `C[C@@H](O)c1cccc2cc([C@@H](O)CNC(C)(C)C)oc12`, in the test filed under Homo sapiens [1], the Mean is 70.2. Besides, the Rate of formation (pM min-1 (mg of protein)-1) in the test filed under Homo sapiens [2] turned out to be 86.5; in the test filed under Homo sapiens [3], 48.9; in the test filed under Homo sapiens [4], 62.1; in the test listed under Homo sapiens [5] it was 83.3; in the test filed under Rattus norvegicus, 741.

(Values after ChEMBL document CHEMBL1125776, “Enantioselective and diastereoselective hydroxylation of bufuralol. Absolute configuration of the 7-(1-hydroxyethyl)-2-[1-hydroxy-2-(tert-butylamino)ethyl]benzofurans, the benzylic hydroxylation metabolites” (J Med Chem, 1991).)
